The values that follow come from ChEMBL document CHEMBL2390844, “Evaluation of bioactivities of chlorokojic acid derivatives against dermatophytes couplet with cytotoxicity” (Bioorg Med Chem Lett, 2013).

Structures are written as SMILES. In brackets after ≈: the same amount, converted by molar mass.

As a reminder, the MIC is the smallest concentration in the dilution series that meets the test's criterion for growth inhibition. Low values mean inhibition by little substance, high ones a need for much substance.

Data set [1] deals with Epidermophyton floccosum. Description: Antidermatophytic activity against Epidermophyton floccosum isolate after 7 days by broth microdilution method. The following applies: 168 h. The format is functional. The method, boiled down: (§1)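 Broth microdilution per CLSI in RPMI 1640 with L-glutamine, no bicarbonate, buffered to pH 7.0 with 0.165 M MOPS, filter-sterilized. Test dilution series 128-0.0625 μg mL⁻¹; sterility and growth (inoculum) controls on each plate. Wells inoculated, incubated 28°C for 7 days, read visually with an inverted mirror; MIC recorded. Triplicate.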
In general terms: Broth dilution looks for growth in wells or tubes with falling amounts of substance.

Data set [2] has as its system Epidermophyton floccosum. Kind of data set: Antidermatophytic activity against Epidermophyton floccosum RSKK 3027 after 7 days by broth microdilution method. Particulars: RSKK 3027, 168 h. The format is functional. Put shortly: as §1
Data set [3] concerns Nannizzia gypsea. Description: Antidermatophytic activity against Microsporum gypseum isolate after 7 days by broth microdilution method. Particulars: 168 h. In kind it is functional. Put shortly: as §1
A short description of data set [4]: Antidermatophytic activity against Trichophyton mentagrophytes var. erinacei NCPF 375 after 7 days by broth microdilution method. In kind it is functional. The following applies: Arthroderma benhamiae. The method, boiled down: as §1
Data set [5] is described as follows: Cytotoxicity against human MRC5 cells. In kind it is cell-based. The following applies: read-out: MNCC. Put shortly:
(§2)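 Maximum non-toxic concentration (MNTC) determined in HeLa and MRC-5 cells by a previously described method, based on cellular morphological alteration.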

Data set [6] concerns Nannizzia gypsea. Kind of data set: Antidermatophytic activity against Microsporum gypseum NCPF 580 after 7 days by broth microdilution method. In kind it is functional. Particulars: NCPF 580, 168 h. Put shortly:
as §1

Data set [7] can be described thus: Antidermatophytic activity against Trichophyton mentagrophytes var. erinacei isolate after 7 days by broth microdilution method. The format is functional. Particulars: Arthroderma benhamiae. The method, boiled down:
as §1

A short description of data set [8]: Cytotoxicity against human HeLa cells. The following applies: read-out: MNCC. In kind it is cell-based. Put shortly:
as §2

`O=C(OCc1ccccc1)N1CCN(Cc2oc(CCl)cc(=O)c2O)CC1`: the minimal inhibitory concentration (MIC) in the data set on Epidermophyton floccosum [1] stood at 8 µg/mL (≈ 20.4 µM); with Epidermophyton floccosum [2], 4 µg/mL (≈ 10.2 µM); with Nannizzia gypsea [3] it was 8 µg/mL (≈ 20.4 µM); in data set [4] it was 4 µg/mL (≈ 10.2 µM); in the data set with Nannizzia gypsea [6] it was 4 µg/mL (≈ 10.2 µM); in data set [7], 8 µg/mL (≈ 20.4 µM). Also, the MNTC is not below 128 µg/mL in data set [5] and not below 256 µg/mL in data set [8].
For the compound `O=c1cc(CCl)oc(CN2CCN(Cc3ccc(C(F)(F)F)cc3)CC2)c1O`, the MIC was 8 µg/mL (≈ 19.2 µM) against Epidermophyton floccosum [1]; 4 µg/mL (≈ 9.6 µM) with Epidermophyton floccosum [2]; 8 µg/mL (≈ 19.2 µM) in the data set on Nannizzia gypsea [3]; 4 µg/mL (≈ 9.6 µM) in data set [4]; 4 µg/mL (≈ 9.6 µM) with Nannizzia gypsea [6]; 8 µg/mL (≈ 19.2 µM) in data set [7]. The MNTC in data set [5] and in data set [8] was not below 512 µg/mL throughout.
With `O=c1cc(CCl)oc(CN2CCN(c3ccccc3F)CC2)c1O`, the MIC with Epidermophyton floccosum [1] is 32 µg/mL (≈ 90.7 µM); against Epidermophyton floccosum [2] it was 16 µg/mL (≈ 45.4 µM); with Nannizzia gypsea [3], 16 µg/mL (≈ 45.4 µM); in data set [4], 8 µg/mL (≈ 22.7 µM); in the data set with Nannizzia gypsea [6] it was 8 µg/mL (≈ 22.7 µM); in data set [7], 16 µg/mL (≈ 45.4 µM). The MNTC in data set [5] is not below 128 µg/mL.
As to `COC1=CC(=O)C[C@@H](C)[C@]12Oc1c(Cl)c(OC)cc(OC)c1C2=O` [GRISEOFULVIN], the MIC against Epidermophyton floccosum [1] worked out at 1 µg/mL (≈ 2.83 µM); against Epidermophyton floccosum [2], 0.5 µg/mL (≈ 1.42 µM); against Nannizzia gypsea [3], 1 µg/mL (≈ 2.83 µM); in data set [4], 0.5 µg/mL (≈ 1.42 µM); with Nannizzia gypsea [6], 0.5 µg/mL (≈ 1.42 µM); in data set [7], 1 µg/mL (≈ 2.83 µM).
`Cc1ccc(N2CCN(Cc3oc(CCl)cc(=O)c3O)CC2)cc1`: the minimum inhibitory concentration (MIC) in the data set with Epidermophyton floccosum [1] amounted to 8 µg/mL (≈ 22.9 µM); in the data set on Epidermophyton floccosum [2] it was 4 µg/mL (≈ 11.5 µM); in the data set on Nannizzia gypsea [3] it was 8 µg/mL (≈ 22.9 µM); in data set [4], 4 µg/mL (≈ 11.5 µM); in the data set with Nannizzia gypsea [6], 4 µg/mL (≈ 11.5 µM); in data set [7], 8 µg/mL (≈ 22.9 µM). Moreover, the MNTC in data set [5] and in data set [8] was not below 64 µg/mL in each case.
For `Cc1ccccc1N1CCN(Cc2oc(CCl)cc(=O)c2O)CC1`, the MIC in the data set on Epidermophyton floccosum [1] was determined as 32 µg/mL (≈ 91.7 µM); in the data set on Epidermophyton floccosum [2] it was 16 µg/mL (≈ 45.9 µM); in the data set with Nannizzia gypsea [3], 32 µg/mL (≈ 91.7 µM); in data set [4], 8 µg/mL (≈ 22.9 µM); in the data set with Nannizzia gypsea [6] it was 16 µg/mL (≈ 45.9 µM); in data set [7] it was 16 µg/mL (≈ 45.9 µM). Moreover, the MNTC in data set [5] and in data set [8] was not below 128 µg/mL throughout.
With `CC(=O)c1ccc(N2CCN(Cc3oc(CCl)cc(=O)c3O)CC2)cc1`, the MIC (against Epidermophyton floccosum [1]; in the data set on Epidermophyton floccosum [2]; with Nannizzia gypsea [3]; in data set [4]; against Nannizzia gypsea [6]; in data set [7]) was 16 µg/mL (≈ 42.5 µM) each time. Besides, the MNTC in data set [5] and in data set [8] was not below 512 µg/mL each time.
Consider `CCC(C)n1ncn(-c2ccc(N3CCN(c4ccc(OCC5COC(Cn6cncn6)(c6ccc(Cl)cc6Cl)O5)cc4)CC3)cc2)c1=O` (stereo not drawn) [ITRACONAZOLE], for which the MIC was 0.25 µg/mL (≈ 0.354 µM) against Epidermophyton floccosum [1]; 0.125 µg/mL (≈ 0.177 µM) with Epidermophyton floccosum [2]; 0.25 µg/mL (≈ 0.354 µM) in the data set on Nannizzia gypsea [3]; 0.25 µg/mL (≈ 0.354 µM) in data set [4]; 0.125 µg/mL (≈ 0.177 µM) with Nannizzia gypsea [6]; 0.5 µg/mL (≈ 0.709 µM) in data set [7].
Regarding `O=c1cc(CCl)oc(CN2CCN(Cc3cc(F)ccc3F)CC2)c1O`, the MIC against Epidermophyton floccosum [1] was found to be 8 µg/mL (≈ 20.8 µM); against Epidermophyton floccosum [2], 4 µg/mL (≈ 10.4 µM); in the data set on Nannizzia gypsea [3], 8 µg/mL (≈ 20.8 µM); in data set [4], 4 µg/mL (≈ 10.4 µM); against Nannizzia gypsea [6], 4 µg/mL (≈ 10.4 µM); in data set [7], 8 µg/mL (≈ 20.8 µM). Moreover, the MNTC in data set [5] and in data set [8] was not below 256 µg/mL each time.
`O=c1cc(CCl)oc(CN2CC=C(c3ccc(Cl)cc3)CC2)c1O`: the MIC (with Epidermophyton floccosum [1]; in the data set with Epidermophyton floccosum [2]; in the data set on Nannizzia gypsea [3]; in data set [4]; with Nannizzia gypsea [6]; in data set [7]) was 8 µg/mL (≈ 21.8 µM) in each case. The MNTC in data set [5] and in data set [8] was not below 256 µg/mL in each case.
In the case of `O=c1cc(CCl)oc(CN2CCN(c3ccc(C(F)(F)F)cc3)CC2)c1O`, the MIC was found to be 64 µg/mL (≈ 159 µM) in the data set on Epidermophyton floccosum [1]; 32 µg/mL (≈ 79.4 µM) with Epidermophyton floccosum [2]; 64 µg/mL (≈ 159 µM) against Nannizzia gypsea [3]; 32 µg/mL (≈ 79.4 µM) in data set [4]; 32 µg/mL (≈ 79.4 µM) against Nannizzia gypsea [6]; 64 µg/mL (≈ 159 µM) in data set [7]. Also, the MNTC in data set [5] was not below 128 µg/mL.
`O=c1cc(CCl)oc(CN2CC=C(c3ccc(F)cc3)CC2)c1O`: the minimal inhibitory concentration (MIC) (in the data set on Epidermophyton floccosum [1]; against Epidermophyton floccosum [2]; against Nannizzia gypsea [3]; in data set [4]; against Nannizzia gypsea [6]; in data set [7]) was 16 µg/mL (≈ 45.7 µM) in each case. For the same compound, the MNTC in data set [5] and in data set [8] was not below 256 µg/mL throughout.
In the case of `O=c1cc(CCl)oc(CN2CCN(Cc3cccc(C(F)(F)F)c3)CC2)c1O`, the MIC against Epidermophyton floccosum [1] stood at 8 µg/mL (≈ 19.2 µM); in the data set with Epidermophyton floccosum [2], 4 µg/mL (≈ 9.6 µM); against Nannizzia gypsea [3] it was 8 µg/mL (≈ 19.2 µM); in data set [4] it was 4 µg/mL (≈ 9.6 µM); against Nannizzia gypsea [6], 4 µg/mL (≈ 9.6 µM); in data set [7] it was 8 µg/mL (≈ 19.2 µM). The MNTC in data set [5] and in data set [8] was not below 512 µg/mL throughout.
